# Published values of several laboratories.
# CD36: Platelet glycoprotein 4 (CD36, Homo sapiens, UniProt P16671)
# TRPM8: Transient receptor potential cation channel subfamily M member 8 (TRPM8, Homo sapiens, UniProt Q7Z2W7)
# AKR1B1: Aldo-keto reductase family 1 member B1 (AKR1B1, Homo sapiens, UniProt P15121)
# LATS2: Serine/threonine-protein kinase LATS2 (LATS2, Homo sapiens, UniProt Q9NRM7)
SMILES,target,observed,mode,method,pH,endpoint,result
NCCCC(=O)O,"Sodium- and chloride-dependent taurine transporter (SLC6A6, Homo sapiens, UniProt P31641)",binding,,MST,,Kd,26 µM
CCCCCCCCCCCCCCCC(=O)O,CD36,binding,,SPR,,Kd,247 µM
CCCCCCCCCP(=O)(C(C)C)C(C)C,TRPM8,ion current,agonist,patch clamp,,EC50,24.8 µM
CCCCC(=O)Nc1ccc(-c2ccc3ncn(CCC)c(=O)c3c2)cn1,"Phosphatidylinositol 5-phosphate 4-kinase type-2 gamma (PIP4K2C, Homo sapiens, UniProt Q8TBX8, del300-341)",binding,,ITC,,Kd,0.123 µM
CCOc1cccc(C2CC(=O)Nc3c2c(C)nn3-c2ccc3nncn3n2)c1 (centres unmarked),"DNA damage-binding protein 1 (DDB1, Homo sapiens, UniProt Q16531)",binding,,SPR,,Kd,10 µM
CCCCCCCP(=O)(C(C)C)C(C)C,TRPM8,calcium signal,agonist,,,EC50,4.73 µM
COc1cc(/C=N/NC(=S)N/N=C\c2ccc([N+](=O)[O-])cc2)ccc1Oc1ccnc2cc(Cl)ccc12,AKR1B1,enzyme activity,inhibitor,absorbance,,IC50,16.6 µM
Cc1ccc(C(=O)Nc2ccc(S(=O)(=O)O)c3cc(S(=O)(=O)O)cc(S(=O)(=O)O)c23)cc1NC(=O)c1cccc(NC(=O)Nc2cccc(C(=O)Nc3cc(C(=O)Nc4ccc(S(=O)(=O)O)c5cc(S(=O)(=O)O)cc(S(=O)(=O)O)c45)ccc3C)c2)c1,"Electrogenic aspartate/glutamate antiporter SLC25A13, mitochondrial (SLC25A13, Homo sapiens, UniProt Q9UJS0)",binding,,ITC,pH 6.5,Kd,7.57 µM
COc1cc(/C=N/NC(=S)NN=Cc2sccc2C)ccc1Oc1ccnc2cc(Cl)ccc12,AKR1B1,enzyme activity,inhibitor,absorbance,,IC50,15.9 µM
O=C1NC(c2cccc([N+](=O)[O-])c2)=CCN1c1ccccc1O,TRPM8,ion current,agonist,patch clamp,,EC50,0.412 µM
CCNC(=O)C1CC(C)CCC1C(C)C (centres unmarked),TRPM8,calcium signal,agonist,,,EC50,8.36 µM
Fc1c[nH]c2nccc(-c3ccc(C4CCNCC4)cc3)c12,LATS2,enzyme activity,inhibitor,radiometric,,IC50,0.011 µM
N#Cc1ccc(O[C@H]2CC[C@H](NC(=O)c3ccc(N4CCC(CN5CCN(c6cc7c(cc6F)C(=O)N(C6CCC(=O)NC6=O)C7=O)CC5)CC4)nn3)CC2)cc1Cl (some centres unmarked),CD36,binding,,SPR,,Kd,5.9 µM
COc1cc(/C=N/NC(=S)NN=Cc2ccc(CO)o2)ccc1Oc1ccnc2cc(Cl)ccc12,AKR1B1,enzyme activity,inhibitor,absorbance,,IC50,21.3 µM
CNC(=O)c1ccccc1Nc1nc(Nc2ccc(N3CCNCC3)cc2)ncc1Cl,LATS2,target engagement in cells,,BRET,,IC50,0.211 µM
COc1cc(/C=N/NC(=S)N/N=C\c2ccc(CCl)cc2)ccc1Oc1ccnc2cc(Cl)ccc12,AKR1B1,enzyme activity,inhibitor,absorbance,,IC50,20.4 µM
Cc1cc(-c2ccnc3[nH]cc(F)c23)cc(F)c1[C@@]1(O)[C@H](C)CN(C2CCS(=O)(=O)CC2)C[C@@H]1C,LATS2,enzyme activity,inhibitor,radiometric,,IC50,0.0055 µM
